Experiments:
[1] = tested on: A2780^AD cells, overexpressing ABCB1; assay: Growth inhibition in doxorubicin-resistant A2780AD cells vs parental A2780; assay type: cell-based
[2] = tested on: caco-2 monolayers; assay: Transwell permeability assay across caco-2 monolayers; assay type: in vitro ADME, human; settings: compounds tested at 10 μM
Procedure, shortened: (§1)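 Caco-2 monolayers in transwells were used to measure apical-to-basal absorption (PappA–B) and basal-to-apical secretion (PappB–A). Efflux ratio was calculated as PappB–A/PappA–B. Runs were made with or without ABC transporter inhibitors (FTC for ABCG2, verapamil for ABCB1), with vinblastine as an ABCB1 reference substrate.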

[3] = tested on: caspase 3/7 activity in HCT-116 cells; assay: Caspase 3/7 assay; assay type: cell-based, human; settings: 24 h
Procedure, shortened: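 Treated cells were transferred to opaque plates and incubated 1 h with a luminogenic caspase 3/7 reagent. Luminescence on a microplate counter gave caspase 3/7 activity, normalised to protein content.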

[4] = tested on: Ki-67; settings: after 5 days of treatment; ref Li et al, 2012; cited from earlier work
[5] = Metabolic stability in mouse S9 fractions; assay type: in vitro ADME; settings: 60 min incubation with NADPH and mouse S9 fractions
[6] = Transwell permeability assay across caco-2 monolayers; assay type: in vitro ADME, human; settings: human, Caco-2
Procedure, shortened: as §1

CC(C)c1cnn2c(NCc3ccccc3)cc(NCCCCCCN)nc12 [BS-181]
Potency in A2780^AD cells compared with parental A2780 [1]: equipotent | Permeability PappA–B across caco-2 cells [2]: poorly absorbed | Caspase 3/7 activity [3]: only at the highest concentration tested

CO[C@H]1C[C@@H]2CC[C@@H](C)[C@@](O)(O2)C(=O)C(=O)N2CCCC[C@H]2C(=O)O[C@H]([C@H](C)C[C@@H]2CC[C@@H](OCCO)[C@H](OC)C2)CC(=O)[C@H](C)/C=C(\C)[C@@H](O)[C@@H](OC)C(=O)[C@H](C)C[C@H](C)/C=C/C=C/C=C/1C [everolimus]
Decrease in Ki-67 [4]: 1.6 fold

CC[C@H](CO)Nc1nc(NCc2ccccc2)c2ncn(C(C)C)c2n1 [roscovitine]
Parent compound remaining [5]: < 10%

CC[C@]1(O)C[C@@H]2CN(CCc3c([nH]c4ccccc34)[C@@](C(=O)OC)(c3cc4c(cc3OC)N(C)[C@H]3[C@@](O)(C(=O)OC)[C@H](OC(C)=O)[C@]5(CC)C=CCN6CC[C@]43[C@@H]65)C2)C1 [vinblastine]
efflux ratio at 10 μM [6]: 8

Reference: publication PMC3817326 (British Journal of Cancer, 2013)
